ChEMBL document CHEMBL1143280, “Discovery and optimization of imidazo[1,2-a]pyridine inhibitors of insulin-like growth factor-1 receptor (IGF-1R)” (Bioorg Med Chem Lett, 2009)

Columns and labels:
Aurora kinase A = target: T1, Aurora kinase A (Homo sapiens, UniProt O14965); test: Inhibition of Aurora A
T1 sequence (O14965 whole entry): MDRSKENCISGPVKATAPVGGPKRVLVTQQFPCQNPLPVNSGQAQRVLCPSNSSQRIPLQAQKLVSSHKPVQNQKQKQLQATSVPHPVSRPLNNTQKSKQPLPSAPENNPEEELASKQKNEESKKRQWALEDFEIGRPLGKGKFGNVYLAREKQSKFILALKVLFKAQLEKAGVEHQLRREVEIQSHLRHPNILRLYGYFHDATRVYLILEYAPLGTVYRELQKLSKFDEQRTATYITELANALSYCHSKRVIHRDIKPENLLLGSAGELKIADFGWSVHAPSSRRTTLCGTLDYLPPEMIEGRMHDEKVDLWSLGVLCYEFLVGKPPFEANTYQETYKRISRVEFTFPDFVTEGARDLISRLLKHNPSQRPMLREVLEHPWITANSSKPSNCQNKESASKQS

[1] = Clearance in Sprague-Dawley rat at 3 mg/kg, po; assay type: ADME, organism-based; design: dose 3 mg/kg, route oral; settings: in vivo
Procedure, shortened: (§1)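 Compound given as solution in 1.0% DMSO, 20% Captisol in saline (IV) or water (PO); dog PO given as partial suspension. IV doses 0.6–1.3 mg/kg, PO 2.1–7.2 mg/kg by species. Male Sprague–Dawley rats, male beagle dogs, male cynomolgus monkeys. Data over 0–24 h; dose-normalized AUC as ng h/mL/(mg/kg).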

LP-1 = test: Antiproliferative activity against human LP-1 cells after 72 hrs by Celltiter assay; assay type: functional, cell-based; settings: LP-1, 72 h
Procedure, shortened: (§2)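 Cells seeded in 96-well dishes and incubated overnight at 37 °C, then exposed to a range of inhibitor concentrations for 72 h. Proliferation read by CellTiter-Glo luminescence per manufacturer's protocol. IC50 from 4-parameter curve fit.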

[2] = target: T2, Insulin-like growth factor 1 receptor (Homo sapiens, UniProt P08069); test: Binding affinity to IGF1R by liquid scintillation counting; settings: read-out: Ki(app)
Procedure, shortened: (§3)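 Activated IGF-1R or IR kinase domains (pre-activated at 500 nM with 1 mM ATP for 30 min in pH 7.2 Hepes/MgCl2/BSA buffer with phosphatase inhibitors) were used at 0.5 nM final. Enzyme and ATP were pre-incubated with inhibitor for 6 h. […] Product was filter-captured and scintillation-counted. IC50 was converted to apparent Ki by Cheng–Prusoff.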

COLO 205 = test: Antiproliferative activity against human COLO205 cells after 72 hrs by Celltiter assay; assay type: functional, cell-based; settings: COLO 205, 72 h; procedure, shortened: as §2
Rattus norvegicus [3] = test: Volume of distribution at steady state in Sprague-Dawley rat at 3 mg/kg, po; assay type: ADME, organism-based; design: dose 3 mg/kg, route oral; settings: in vivo; procedure, shortened: as §1
[4] = target: Receptor tyrosine-protein kinase erbB-4 (Homo sapiens, UniProt Q15303); test: Inhibition of ErbB4
HFF = test: Antiproliferative activity against HFF cells after 72 hrs by Celltiter assay; assay type: cell-based; settings: Homo sapiens; procedure, shortened: as §2
Cynomolgus monkey [5] = test: Volume of distribution at steady state in cynomolgus monkey at 2.1 mg/kg, po; assay type: ADME, organism-based, Macaca fascicularis; design: dose 2.1 mg/kg, route oral; settings: in vivo; procedure, shortened: as §1
[6] = target: T2, Insulin-like growth factor 1 receptor; test: Inhibition of human IGF1R autophosphorylation in transfected mouse NIH3T3 cells; assay type: cell-based
Rattus norvegicus [7] = test: Dose normalized AUC in Sprague-Dawley rat at 3 mg/kg, po; assay type: ADME, organism-based; design: dose 3 mg/kg, route oral; settings: in vivo; procedure, shortened: as §1
Canis familiaris [8] = test: Dose normalized AUC in Beagle dog at 7.2 mg/kg, po; assay type: ADME, organism-based, Canis lupus familiaris; design: dose 7.2 mg/kg, route oral; settings: in vivo; procedure, shortened: as §1
[9] = target: Tyrosine-protein kinase Lck (Homo sapiens, UniProt P06239); test: Inhibition of LCK
[10] = target: Mitogen-activated protein kinase 14 (Homo sapiens, UniProt Q16539); test: Inhibition of p38alpha
[11] = target: Serine/threonine-protein kinase B-raf (Homo sapiens, UniProt P15056, V600E); test: Inhibition of B-raf V600E mutant
[12] = target: T2, Insulin-like growth factor 1 receptor; test: Inhibition of GST-tagged IGF1R (957-1367) expressed in baculovirus by time-resolved fluorescence assay
[13] = Antiproliferative activity against human TC71 cells after 72 hrs by Celltiter assay; assay type: functional, cell-based; settings: TC-71, 72 h; procedure, shortened: as §2
[14] = target: Epidermal growth factor receptor (Homo sapiens, UniProt P00533); test: Inhibition of EGFR
[15] = Antiproliferative activity against human SK-ES cells after 72 hrs by Celltiter assay; assay type: functional, cell-based; procedure, shortened: as §2
[16] = Oral bioavailability in cynomolgus monkey at 2.1 mg/kg; assay type: ADME, organism-based, Macaca fascicularis; settings: in vivo; procedure, shortened: as §1
[17] = Antiproliferative activity against human NCI-H929 cells after 72 hrs by Celltiter assay; assay type: functional, cell-based; settings: NCI-H929, 72 h; procedure, shortened: as §2
Insulin receptor [18] = target: T3, Insulin receptor (Homo sapiens, UniProt P06213); test: Binding affinity to insulin receptor by liquid scintillation counting; settings: read-out: Ki(app); procedure, shortened: as §3
[19] = Clearance in cynomolgus monkey at 2.1 mg/kg, po; assay type: ADME, organism-based, Macaca fascicularis; design: dose 2.1 mg/kg, route oral; settings: in vivo; procedure, shortened: as §1
Insulin receptor [20] = target: T3, Insulin receptor; test: Inhibition of human insulin receptor autophosphorylation in transfected mouse NIH3T3 cells; assay type: cell-based
Procedure, shortened: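 NIH-3T3 cells expressing human IR were grown on collagen-coated plates for 24 h, then given inhibitor or DMSO. After 2 h they were stimulated with bovine insulin for 15 min and lysed in RIPA. Lysates were captured overnight at 4 °C on anti-IRβ plates. Phospho-IR was detected by Eu-phosphotyrosine antibody time-resolved fluorescence (340/615 nm), and total IR by anti-IR. IC50 was taken from the phospho/total ratio curves.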

Aurora kinase B = Aurora kinase B (Homo sapiens, UniProt Q96GD4); test: Inhibition of Aurora B
A549 = test: Antiproliferative activity against human A549 cells after 72 hrs by Celltiter assay; assay type: functional, cell-based; settings: A549, 72 h; procedure, shortened: as §2
[21] = Oral bioavailability in Sprague-Dawley rat at 3 mg/kg; assay type: ADME, organism-based; settings: in vivo; procedure, shortened: as §1
[22] = target: Receptor tyrosine-protein kinase erbB-2 (Homo sapiens, UniProt P04626); test: Inhibition of ErbB2
Cynomolgus monkey [23] = test: Dose normalized AUC in cynomolgus monkey at 2.1 mg/kg, po; assay type: ADME, organism-based, Macaca fascicularis; design: dose 2.1 mg/kg, route oral; settings: in vivo; procedure, shortened: as §1
[24] = Clearance in Beagle dog at 7.2 mg/kg, po; assay type: ADME, organism-based, Canis lupus familiaris; design: dose 7.2 mg/kg, route oral; settings: in vivo; procedure, shortened: as §1
[25] = Oral bioavailability in Beagle dog at 7.2 mg/kg; assay type: ADME, organism-based, Canis lupus familiaris; settings: in vivo; procedure, shortened: as §1
Canis familiaris [26] = test: Volume of distribution at steady state in Beagle dog at 7.2 mg/kg, po; assay type: ADME, organism-based, Canis lupus familiaris; design: dose 7.2 mg/kg, route oral; settings: in vivo; procedure, shortened: as §1
Insulin receptor [27] = target: T3, Insulin receptor; test: Inhibition of GST-tagged insulin receptor expressed in baculovirus by time-resolved fluorescence assay
Procedure, shortened: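 GST-tagged IR intracellular domain (aa 979–1382), baculovirus-expressed, activated at 2.7 µM with 2 mM ATP in 50 mM Hepes pH 7.5, 10 mM MgCl2, BSA. Phosphopeptide by TRF with streptavidin-allophycocyanin and Eu-anti-phosphotyrosine. n ≥ 2.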

Mus musculus [28] = test: Dose normalized AUC (0 to 6 hrs) in po dosed mouse; assay type: ADME, organism-based; design: time < 6 hr, route oral; settings: in vivo
Procedure, shortened: (§4)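 Oral dosing in mice; dose-normalized AUC in ng h/mL/(mg/kg) calculated over 0–6 h.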

[29] = Clearance in po dosed mouse; assay type: ADME, organism-based; settings: in vivo
Mus musculus [30] = test: Dose normalized AUC (0 to 6 hrs) in mouse at 7.3 mg/kg, po; assay type: ADME, organism-based; design: time < 6 hr, dose 7.3 mg/kg, route oral; settings: in vivo; procedure, shortened: as §4

T2 sequence (P08069 31-736 limits assumed): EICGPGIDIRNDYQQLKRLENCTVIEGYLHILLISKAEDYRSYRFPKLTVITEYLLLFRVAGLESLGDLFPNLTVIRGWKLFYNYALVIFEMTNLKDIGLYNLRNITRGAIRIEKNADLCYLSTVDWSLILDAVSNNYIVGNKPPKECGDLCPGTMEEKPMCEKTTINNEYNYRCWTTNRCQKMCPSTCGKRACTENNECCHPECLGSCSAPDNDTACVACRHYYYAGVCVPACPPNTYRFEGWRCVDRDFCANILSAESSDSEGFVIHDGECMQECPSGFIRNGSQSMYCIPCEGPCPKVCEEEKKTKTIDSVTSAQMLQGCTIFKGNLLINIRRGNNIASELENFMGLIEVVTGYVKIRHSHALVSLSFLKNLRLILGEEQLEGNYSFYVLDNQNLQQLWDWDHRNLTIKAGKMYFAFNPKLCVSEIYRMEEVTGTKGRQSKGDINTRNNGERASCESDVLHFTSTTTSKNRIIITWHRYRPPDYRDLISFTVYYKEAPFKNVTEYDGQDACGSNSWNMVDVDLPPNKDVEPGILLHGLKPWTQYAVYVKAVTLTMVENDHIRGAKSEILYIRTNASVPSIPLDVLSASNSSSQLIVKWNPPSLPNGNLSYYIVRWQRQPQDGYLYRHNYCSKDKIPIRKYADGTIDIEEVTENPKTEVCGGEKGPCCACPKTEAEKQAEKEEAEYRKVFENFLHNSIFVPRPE
T2 sequence (P08069 741-1367 limits assumed): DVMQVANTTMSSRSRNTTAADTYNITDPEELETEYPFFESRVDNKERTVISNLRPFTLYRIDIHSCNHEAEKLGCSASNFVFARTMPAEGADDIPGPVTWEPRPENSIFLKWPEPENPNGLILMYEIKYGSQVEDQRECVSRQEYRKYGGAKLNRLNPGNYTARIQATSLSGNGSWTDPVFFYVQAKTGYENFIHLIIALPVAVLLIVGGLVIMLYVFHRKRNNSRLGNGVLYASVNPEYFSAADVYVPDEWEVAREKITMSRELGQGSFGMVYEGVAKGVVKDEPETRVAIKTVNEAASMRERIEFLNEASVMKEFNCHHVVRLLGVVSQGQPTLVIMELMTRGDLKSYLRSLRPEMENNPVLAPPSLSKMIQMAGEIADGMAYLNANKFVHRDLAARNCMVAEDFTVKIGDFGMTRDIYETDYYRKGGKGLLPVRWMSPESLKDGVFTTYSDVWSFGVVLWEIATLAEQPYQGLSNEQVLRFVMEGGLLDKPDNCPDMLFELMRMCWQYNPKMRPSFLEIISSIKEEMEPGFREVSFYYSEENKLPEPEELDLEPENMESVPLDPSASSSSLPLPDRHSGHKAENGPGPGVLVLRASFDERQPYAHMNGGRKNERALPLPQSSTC
Mitogen-activated protein kinase 14, sequence (Q16539 whole entry): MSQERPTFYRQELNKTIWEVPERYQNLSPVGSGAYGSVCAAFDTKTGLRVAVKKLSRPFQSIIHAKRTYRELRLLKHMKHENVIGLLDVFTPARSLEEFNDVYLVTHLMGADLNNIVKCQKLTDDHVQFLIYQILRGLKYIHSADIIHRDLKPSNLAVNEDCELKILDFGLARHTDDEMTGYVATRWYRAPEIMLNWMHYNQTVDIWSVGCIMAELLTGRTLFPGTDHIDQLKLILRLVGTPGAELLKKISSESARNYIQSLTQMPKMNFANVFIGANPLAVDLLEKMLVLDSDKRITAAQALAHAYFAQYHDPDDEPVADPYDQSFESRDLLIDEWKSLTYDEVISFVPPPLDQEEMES
T3 sequence (P06213 28-758 limits assumed): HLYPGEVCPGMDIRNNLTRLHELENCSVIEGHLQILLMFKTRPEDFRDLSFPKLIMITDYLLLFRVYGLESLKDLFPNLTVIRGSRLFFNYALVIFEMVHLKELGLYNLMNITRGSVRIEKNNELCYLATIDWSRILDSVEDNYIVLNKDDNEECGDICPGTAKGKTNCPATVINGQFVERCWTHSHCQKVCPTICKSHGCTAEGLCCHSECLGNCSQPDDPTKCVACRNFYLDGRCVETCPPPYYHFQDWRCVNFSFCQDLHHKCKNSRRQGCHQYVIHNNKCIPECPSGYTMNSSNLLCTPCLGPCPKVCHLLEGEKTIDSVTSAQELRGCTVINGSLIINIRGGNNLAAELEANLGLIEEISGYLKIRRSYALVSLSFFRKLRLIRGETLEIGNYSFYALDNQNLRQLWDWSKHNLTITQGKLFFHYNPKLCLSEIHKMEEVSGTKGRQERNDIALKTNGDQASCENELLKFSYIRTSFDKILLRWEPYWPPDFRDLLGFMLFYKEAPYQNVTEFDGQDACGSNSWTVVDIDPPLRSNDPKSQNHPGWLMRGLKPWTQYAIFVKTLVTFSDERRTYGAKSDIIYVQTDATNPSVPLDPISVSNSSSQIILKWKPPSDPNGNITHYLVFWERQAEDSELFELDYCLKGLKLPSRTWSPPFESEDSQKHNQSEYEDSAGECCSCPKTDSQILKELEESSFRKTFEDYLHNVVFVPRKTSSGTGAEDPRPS
T3 sequence (P06213 763-1382 limits assumed): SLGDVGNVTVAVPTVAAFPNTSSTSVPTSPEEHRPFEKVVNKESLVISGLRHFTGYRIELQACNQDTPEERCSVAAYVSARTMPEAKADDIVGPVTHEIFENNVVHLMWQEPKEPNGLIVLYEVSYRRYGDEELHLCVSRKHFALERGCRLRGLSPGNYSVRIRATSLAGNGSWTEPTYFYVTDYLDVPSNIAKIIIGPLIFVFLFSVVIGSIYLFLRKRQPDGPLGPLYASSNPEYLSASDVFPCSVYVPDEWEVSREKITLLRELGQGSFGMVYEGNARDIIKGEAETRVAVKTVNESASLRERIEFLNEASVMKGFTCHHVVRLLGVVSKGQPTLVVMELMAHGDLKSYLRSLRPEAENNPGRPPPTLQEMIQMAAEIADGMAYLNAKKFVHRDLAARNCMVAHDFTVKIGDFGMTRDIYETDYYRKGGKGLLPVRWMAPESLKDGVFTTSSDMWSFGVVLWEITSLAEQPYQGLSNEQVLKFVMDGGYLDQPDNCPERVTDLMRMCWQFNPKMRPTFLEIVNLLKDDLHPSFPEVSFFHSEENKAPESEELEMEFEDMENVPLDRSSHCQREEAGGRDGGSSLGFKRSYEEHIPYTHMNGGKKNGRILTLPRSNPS
Epidermal growth factor receptor, sequence (P00533 whole entry): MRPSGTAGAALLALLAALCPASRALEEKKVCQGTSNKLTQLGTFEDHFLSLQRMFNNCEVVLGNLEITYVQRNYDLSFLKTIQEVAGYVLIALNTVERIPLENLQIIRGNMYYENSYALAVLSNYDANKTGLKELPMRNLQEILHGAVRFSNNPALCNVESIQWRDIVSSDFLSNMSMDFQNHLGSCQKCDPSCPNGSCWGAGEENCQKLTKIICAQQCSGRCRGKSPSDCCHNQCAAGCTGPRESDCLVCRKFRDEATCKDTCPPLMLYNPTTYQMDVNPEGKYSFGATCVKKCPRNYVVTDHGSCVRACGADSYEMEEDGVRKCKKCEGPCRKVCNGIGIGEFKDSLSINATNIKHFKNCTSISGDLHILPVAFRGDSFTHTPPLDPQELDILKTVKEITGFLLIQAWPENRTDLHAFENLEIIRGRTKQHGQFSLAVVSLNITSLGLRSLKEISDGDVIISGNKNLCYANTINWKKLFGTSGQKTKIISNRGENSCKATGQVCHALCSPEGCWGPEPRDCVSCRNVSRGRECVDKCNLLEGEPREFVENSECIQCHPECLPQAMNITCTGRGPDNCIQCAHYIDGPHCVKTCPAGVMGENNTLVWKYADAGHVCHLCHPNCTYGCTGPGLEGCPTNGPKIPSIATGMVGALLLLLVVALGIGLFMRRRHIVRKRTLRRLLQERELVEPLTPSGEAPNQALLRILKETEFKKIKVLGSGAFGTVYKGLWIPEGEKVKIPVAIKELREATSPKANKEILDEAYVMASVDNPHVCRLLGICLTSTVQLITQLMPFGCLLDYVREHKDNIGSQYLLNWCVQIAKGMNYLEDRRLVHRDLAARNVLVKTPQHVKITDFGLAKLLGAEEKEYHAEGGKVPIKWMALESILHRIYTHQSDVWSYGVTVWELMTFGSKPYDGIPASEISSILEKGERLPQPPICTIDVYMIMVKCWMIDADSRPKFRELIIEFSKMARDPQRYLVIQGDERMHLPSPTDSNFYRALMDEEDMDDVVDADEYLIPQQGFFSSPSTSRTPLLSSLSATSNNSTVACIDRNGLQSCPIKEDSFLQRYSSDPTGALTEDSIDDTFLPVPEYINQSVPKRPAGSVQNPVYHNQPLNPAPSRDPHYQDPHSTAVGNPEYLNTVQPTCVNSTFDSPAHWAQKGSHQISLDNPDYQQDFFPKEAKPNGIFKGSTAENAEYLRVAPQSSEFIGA
Serine/threonine-protein kinase B-raf, sequence (P15056 2-766 V600E limits assumed): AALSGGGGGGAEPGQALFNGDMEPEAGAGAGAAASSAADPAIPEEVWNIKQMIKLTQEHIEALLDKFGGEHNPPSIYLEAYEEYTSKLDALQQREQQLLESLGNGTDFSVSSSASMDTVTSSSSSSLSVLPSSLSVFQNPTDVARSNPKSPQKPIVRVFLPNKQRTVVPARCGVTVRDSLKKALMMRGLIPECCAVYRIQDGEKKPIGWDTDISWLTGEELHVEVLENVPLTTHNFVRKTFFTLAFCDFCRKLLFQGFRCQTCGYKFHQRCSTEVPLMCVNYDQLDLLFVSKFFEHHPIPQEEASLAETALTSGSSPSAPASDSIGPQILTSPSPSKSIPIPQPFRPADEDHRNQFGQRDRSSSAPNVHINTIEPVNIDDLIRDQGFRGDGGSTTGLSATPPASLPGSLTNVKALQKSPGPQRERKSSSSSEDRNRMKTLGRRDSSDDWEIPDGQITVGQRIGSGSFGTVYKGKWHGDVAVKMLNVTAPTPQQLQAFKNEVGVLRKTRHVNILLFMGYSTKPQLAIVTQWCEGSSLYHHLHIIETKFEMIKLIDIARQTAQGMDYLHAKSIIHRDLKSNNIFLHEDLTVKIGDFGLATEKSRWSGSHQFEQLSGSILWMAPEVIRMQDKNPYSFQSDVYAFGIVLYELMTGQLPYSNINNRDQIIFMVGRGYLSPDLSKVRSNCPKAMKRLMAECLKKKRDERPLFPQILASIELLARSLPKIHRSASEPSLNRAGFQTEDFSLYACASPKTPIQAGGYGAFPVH

## CCc1cc(Nc2nccc(-c3c(-c4ccc(OC)c(C(=O)Nc5c(F)cccc5F)c4)nc4ccccn34)n2)c(OC)cc1N1CCC(N2CCN(S(C)(=O)=O)CC2)CC1
Aurora kinase A
  IC50: > 1.5 µM
[1]
  CL/F: 5.8 mL/min/kg
LP-1
  IC50: 0.104 µM
[2]
  Ki: 0.0016 µM
COLO 205
  IC50: 0.124 µM
Rattus norvegicus [3]
  Vdss: 7.5 L/kg
[4]
  IC50: > 25 µM
HFF
  IC50: > 20 µM
Cynomolgus monkey [5]
  Vdss: 9.8 L/kg
[6]
  IC50: 0.022 µM
Rattus norvegicus [7]
  AUC: 1220 ng·h/mL
Canis familiaris [8]
  AUC: 870 ng·h/mL
[9]
  IC50: > 3 µM
[10]
  IC50: 11 µM
[11]
  IC50: > 2 µM
[12]
  IC50: 0.027 µM
[13]
  IC50: 0.035 µM
[14]
  IC50: > 10 µM
[15]
  IC50: 0.061 µM
[16]
  bioavailability: 97%
[17]
  IC50: 0.081 µM
Insulin receptor [18]
  Ki: 0.0013 µM
[19]
  CL/F: 13.9 mL/min/kg
Insulin receptor [20]
  IC50: 0.019 µM
Aurora kinase B
  IC50: 4.5 µM
A549
  IC50: > 20 µM
[21]
  bioavailability: 63%
[22]
  IC50: > 10 µM
Cynomolgus monkey [23]
  AUC: 1070 ng·h/mL
[24]
  CL/F: 8.7 mL/min/kg
[25]
  bioavailability: 47%
Canis familiaris [26]
  Vdss: 4.7 L/kg
Insulin receptor [27]
  IC50: 0.025 µM

## COc1cc(N2CCC(N3CC[C@@H](F)C3)CC2)ccc1Nc1nccc(-c2c(-c3cccc(C(=O)Nc4c(F)cccc4F)c3)nc3ccccn23)n1
[6]
  IC50: 0.04 µM
[12]
  IC50: 0.002 µM
Mus musculus [28]
  AUC: 494 ng·h/mL

## COc1cc(N2CCC(N3CCOCC3)CC2)ccc1Nc1nccc(-c2c(-c3cccc(C(=O)Nc4c(F)cccc4F)c3)nc3ccccn23)n1
[6]
  IC50: 0.041 µM
[12]
  IC50: 0.002 µM
Mus musculus [28]
  AUC: 276 ng·h/mL

## CCc1cc(Nc2nccc(-c3c(-c4cccc(C(=O)Nc5c(F)cccc5F)c4)nc4ccccn34)n2)c(OC)cc1N1CCC(N2CCN(S(C)(=O)=O)CC2)CC1
Aurora kinase A
  IC50: > 9.5 µM
[4]
  IC50: 0.14 µM
[9]
  IC50: 0.71 µM
[10]
  IC50: 1.8 µM
[11]
  IC50: 0.32 µM
[12]
  IC50: 0.007 µM
[14]
  IC50: 0.022 µM
Aurora kinase B
  IC50: 1.3 µM
[22]
  IC50: 0.054 µM
Insulin receptor [27]
  IC50: 0.007 µM

## CN(C)CCOc1cccc(Nc2nccc(-c3c(-c4cccc(C(=O)Nc5c(F)cccc5F)c4)nc4ccccn34)n2)c1
[6]
  IC50: 0.177 µM
[12]
  IC50: 0.001 µM

## COc1cc(N2CCC(N3C[C@@H](C)O[C@@H](C)C3)CC2)ccc1Nc1nccc(-c2c(-c3cccc(C(=O)Nc4c(F)cccc4F)c3)nc3ccccn23)n1
[6]
  IC50: 0.068 µM
[12]
  IC50: 0.004 µM
Mus musculus [28]
  AUC: 549 ng·h/mL

## COc1cc(N2CCC(N3CCCCC3)CC2)ccc1Nc1nccc(-c2c(-c3cccc(C(=O)Nc4c(F)cccc4F)c3)nc3ccccn23)n1
[6]
  IC50: 0.038 µM
[29]
  CL/F: 13.4 mL/min/kg
[12]
  IC50: 0.002 µM
Mus musculus [30]
  AUC: 239 ng·h/mL

## COc1cc(N2CCC(N3CCN(S(C)(=O)=O)CC3)CC2)ccc1Nc1nccc(-c2c(-c3cccc(C(=O)Nc4c(F)cccc4F)c3)nc3ccccn23)n1
Aurora kinase A
  IC50: 1.6 µM
[2]
  Ki: 0.0052 µM
[4]
  IC50: 0.074 µM
[6]
  IC50: 0.036 µM
[29]
  CL/F: 13.6 mL/min/kg
[9]
  IC50: 1.2 µM
[10]
  IC50: 0.44 µM
[11]
  IC50: 0.08 µM
[12]
  IC50: 0.005 µM
[14]
  IC50: 0.057 µM
Mus musculus [28]
  AUC: 1060 ng·h/mL
Insulin receptor [18]
  Ki: 0.0022 µM
Aurora kinase B
  IC50: 0.2 µM
[22]
  IC50: 0.072 µM
Insulin receptor [27]
  IC50: 0.005 µM

## O=C(Nc1c(F)cccc1F)c1cccc(-c2nc3ccccn3c2-c2ccnc(Nc3ccc(N4CCC(N5CCCCC5)CC4)cc3)n2)c1
[6]
  IC50: 0.087 µM
[12]
  IC50: 0.002 µM

## COc1cc(N2CCC(N3CCN(C(C)=O)CC3)CC2)ccc1Nc1nccc(-c2c(-c3cccc(C(=O)Nc4c(F)cccc4F)c3)nc3ccccn23)n1
[6]
  IC50: 0.065 µM
[12]
  IC50: 0.003 µM
Mus musculus [28]
  AUC: 216 ng·h/mL

## COc1cc(N2CCC(N3CCN(C)CC3)CC2)ccc1Nc1nccc(-c2c(-c3cccc(C(=O)Nc4c(F)cccc4F)c3)nc3ccccn23)n1
[6]
  IC50: 0.028 µM
[12]
  IC50: 0.002 µM
Mus musculus [28]
  AUC: 203 ng·h/mL

## COc1cc(N2CCC(N3CCCC3)CC2)ccc1Nc1nccc(-c2c(-c3cccc(C(=O)Nc4c(F)cccc4F)c3)nc3ccccn23)n1
[6]
  IC50: 0.038 µM
[12]
  IC50: 0.002 µM
Mus musculus [28]
  AUC: 121 ng·h/mL
